ChEMBL document CHEMBL3244245, “Aporphines, 21. (1,2) Dopaminergic activity of aporphine and benzylisoquinoline derivatives. Synthesis of 8-hydroxyaporphines and 1-(hydroxybenzyl)-2-n-propyl-1,2,3,4-tetrahydroisoquinolines” (J Med Chem, 1977)
Calls of active or inactive are those of the source.

Columns and labels:
Rattus norvegicus [1] = species on record: Rattus norvegicus; assay: Stereotyped behavior in Sprague-Dawley rat pretreated with nialamide assessed as sniffing behavior at 3.125 to 25 µg, bilateral intrastriatal
Rattus norvegicus [2] = assay: Behavioral responses in Sprague-Dawley rat with unilateral 6-OHDA lesion of nigrostriatal pathway assessed as bilateral response at 6.25 to 25 […] into caudate-putamen; format: functional, organism-based
How it was run: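 Guide cannulae implanted chronically; rats used 10-14 days after surgery. Nialamide 100 mg/kg ip given 2 h before injection. Drug dissolved in nitrogen-bubbled distilled water and injected bilaterally into caudate-putamen through injection units 1.5 mm below guide tips. Photocell counts per 5-min period recorded every 10 min up to 7 h. Biting and sniffing scored on intensity scales. Six to twelve rats per dose.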

Rattus norvegicus [3] = species on record: Rattus norvegicus; assay: Stereotyped behavior in Sprague-Dawley rat pretreated with nialamide assessed as biting behavior at 3.125 to 25 µg, bilateral intrastriatal
Rattus norvegicus [4] = assay: Antagonism of dopamine-induced hyperactivity in Sprague-Dawley rat with unilateral 6-OHDA lesion of nigrostriatal pathway at 0.1 to 1 mg/kg, sc after 2.5 hrs treated bilateral injection of 50 ug of dopamine into the nucleus accumbens; format: functional, organism-based
How it was run: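 Rats received nialamide 100 mg/kg ip, then 2 h later 50 µg dopamine bilaterally into the nucleus accumbens. At 2.5 h, at peak hyperactivity, test drug was given sc in water with 0.1% sodium metabisulfite. Locomotion was measured as photocell beam interruptions per 5 min. Five to eight rats were used per dose.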

Rattus norvegicus [5] = species on record: Rattus norvegicus; assay: Behavioral responses in Sprague-Dawley rat pretreated with nialamide assessed as hyperactivity response at 6.25 to 25 µg direct injection into caudate-putamen
Rattus norvegicus [6] = species on record: Rattus norvegicus; assay: Stereotyped behavior in Sprague-Dawley rat pretreated with nialamide assessed as hyperactivity behavior at 3.125 to 25 µg, bilateral intrastriatal
Rattus norvegicus [7] = assay: Stereotyped behavior in Sprague-Dawley rat with unilateral 6-OHDA lesion of nigrostriatal pathway assessed as continuous biting at 0.5 to 4 mg/kg, sc; format: functional, organism-based
Rattus norvegicus [8] = assay: Behavioral responses in Sprague-Dawley rat with unilateral 6-OHDA lesion of nigrostriatal pathway assessed as hyperactivity response at 3.125 to 25 […] into nucleus accumbens; format: functional, organism-based
How it was run: (§1)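 Guide cannulae implanted chronically; rats used 10-14 days after surgery. Nialamide 100 mg/kg ip given 2 h before injection. Drug in nitrogen-bubbled distilled water injected bilaterally into nucleus accumbens through units 2.5 mm below guide tips. Hyperactivity counted as photocell interruptions per 5-min period, recorded every 10 min up to 7 h. Biting and sniffing scored on intensity scales. Six to twelve rats per dose.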

Rattus norvegicus [9] = assay: Circling behavior in Sprague-Dawley rat with unilateral 6-OHDA lesion of nigrostriatal pathway assessed as number of revolutions performed per min at 0.25 to 4 mg/kg, sc; format: functional, organism-based
How it was run: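 Unilateral lesion made by infusing 4 µl 6-OHDA at 1 µl/min into the medial forebrain bundle in the lateral hypothalamus. Rats were tested 7-21 days later with drug given sc in distilled water containing 0.1% sodium metabisulfite. Contralateral circling was counted as revolutions per min. Values are the mean of at least five rats.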

Rattus norvegicus [10] = assay: Stereotyped behavior in Sprague-Dawley rat with unilateral 6-OHDA lesion of nigrostriatal pathway assessed as sniffing and repetitive head and limb movements up to 4 mg/kg, sc; format: functional, organism-based; design: dose 4 mg/kg
Rattus norvegicus [11] = species on record: Rattus norvegicus; assay: Stereotyped behavior in Sprague-Dawley rat pretreated with nialamide assessed as bilateral behavior at 3.125 to 25 µg, bilateral intrastriatal
Rattus norvegicus [12] = assay: Stereotyped behavior in Sprague-Dawley rat with unilateral 6-OHDA lesion of nigrostriatal pathway assessed as continuous biting up to 4 mg/kg, sc; format: functional, organism-based; design: dose 4 mg/kg
Rattus norvegicus [13] = assay: Stereotyped behavior in Sprague-Dawley rat with unilateral 6-OHDA lesion of nigrostriatal pathway assessed as continuous biting at 0.1 mg/kg, sc; format: functional, organism-based; design: dose 0.1 mg/kg
Rattus norvegicus [14] = assay: Stereotyped behavior in Sprague-Dawley rat with unilateral 6-OHDA lesion of nigrostriatal pathway assessed as sniffing behavior at 25 […] into nucleus accumbens; format: functional, organism-based
How it was run: as §1

Rattus norvegicus [15] = assay: Stereotyped behavior in Sprague-Dawley rat with unilateral 6-OHDA lesion of nigrostriatal pathway assessed as sniffing and repetitive head and limb movements at 0.0063 to 0.05 mg/kg, sc; format: functional, organism-based
Rattus norvegicus [16] = species on record: Rattus norvegicus; assay: Stereotyped behavior in Sprague-Dawley rat pretreated with nialamide assessed as sniffing behavior at 25 µg, bilateral intrastriatal
Rattus norvegicus [17] = assay: Antagonism of dopamine-induced hyperactivity in sc dosed Sprague-Dawley rat with unilateral 6-OHDA lesion of nigrostriatal pathway after 2.5 hrs treated bilateral injection of 50 ug of dopamine into the nucleus accumbens; format: functional, organism-based
How it was run: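 Rats pretreated with nialamide 100 mg/kg ip; 2 h later, 50 µg dopamine bilaterally into nucleus accumbens. At 2.5 h, at peak hyperactivity, test drug given sc in distilled water with 0.1% sodium metabisulfite. Activity read as photocell beam interruptions per 5-min period. Five to eight rats per dose.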

Rattus norvegicus [18] = assay: Stereotyped behavior in Sprague-Dawley rat with unilateral 6-OHDA lesion of nigrostriatal pathway assessed as maximal biting behavior at 25 […] into nucleus accumbens; format: functional, organism-based
How it was run: as §1

Rattus norvegicus [19] = species on record: Rattus norvegicus; assay: Stereotyped behavior in Sprague-Dawley rat pretreated with nialamide assessed as biting behavior at 25 µg, bilateral intrastriatal
Rattus norvegicus [20] = assay: Stereotyped behavior in Sprague-Dawley rat with unilateral 6-OHDA lesion of nigrostriatal pathway assessed as biting behavior at 3.125 to 25 […] into nucleus accumbens; format: functional, organism-based
How it was run: as §1

Rattus norvegicus [21] = assay: Circling behavior in sc dosed Sprague-Dawley rat with unilateral 6-OHDA lesion of nigrostriatal pathway assessed as number of revolutions performed per min; format: functional, organism-based
How it was run: (§2)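 Unilateral lesion made with 6-OHDA, 4 µl of 2 µg/µl at 1 µl/min, into medial forebrain bundle area of lateral hypothalamus. Rats tested 7-21 days later. Drug given sc in distilled water with 0.1% sodium metabisulfite. Contralateral circling counted as revolutions per minute. Mean of at least five rats.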

Rattus norvegicus [22] = species on record: Rattus norvegicus; assay: Behavioral responses in Sprague-Dawley rat pretreated with nialamide assessed as hyperactivity response at 25 µg, bilateral intrastriatal
Rattus norvegicus [23] = assay: Stereotyped behavior in Sprague-Dawley rat with unilateral 6-OHDA lesion of nigrostriatal pathway assessed as continuous biting at 2 mg/kg, sc; format: functional, organism-based; design: dose 2 mg/kg
Rattus norvegicus [24] = species on record: Rattus norvegicus; assay: Stereotyped behavior in Sprague-Dawley rat pretreated with nialamide assessed as sniffing behavior at 50 µg, bilateral intrastriatal
Rattus norvegicus [25] = species on record: Rattus norvegicus; assay: Stereotyped behavior in Sprague-Dawley rat with unilateral 6-OHDA lesion of nigrostriatal pathway assessed as continuous biting; format: functional, organism-based
Rattus norvegicus [26] = assay: Stereotyped behavior in sc dosed Sprague-Dawley rat with unilateral 6-OHDA lesion of nigrostriatal pathway assessed as sniffing and repetitive head and limb movements; format: functional, organism-based
Rattus norvegicus [27] = assay: Stereotyped behavior in Sprague-Dawley rat with unilateral 6-OHDA lesion of nigrostriatal pathway assessed as sniffing behavior at 6.25 to 50 […] into nucleus accumbens; format: functional, organism-based
How it was run: (§3)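 Nialamide 100 mg/kg ip was given 2 h beforehand. Drug was dissolved in nitrogen-bubbled water and injected bilaterally through chronic guide cannulae 10-14 days after surgery. Injection units extended 1.5 mm (caudate-putamen) or 2.5 mm (nucleus accumbens) below the guides. Biting and sniffing were scored in photocell boxes, and hyperactivity was counted as beam interruptions per 5 min, recorded every 10 min for up to 7 h. Six to twelve rats were used per dose.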

Rattus norvegicus [28] = assay: Stereotyped behavior in Sprague-Dawley rat with unilateral 6-OHDA lesion of nigrostriatal pathway assessed as biting behavior at 25 to 50 […] into caudate-putamen; format: functional, organism-based
How it was run: as §3

Rattus norvegicus [29] = assay: Stereotyped behavior in Sprague-Dawley rat with unilateral 6-OHDA lesion of nigrostriatal pathway assessed as biting behavior at 6.25 to 50 […] into nucleus accumbens; format: functional, organism-based
How it was run: as §3

Rattus norvegicus [30] = assay: Stereotyped behavior in Sprague-Dawley rat with unilateral 6-OHDA lesion of nigrostriatal pathway assessed as maximal sniffing and repetitive head and limb movements at 0.5 mg/kg, sc; format: functional, organism-based; design: dose 0.5 mg/kg
Rattus norvegicus [31] = assay: Behavioral responses in Sprague-Dawley rat with unilateral 6-OHDA lesion of nigrostriatal pathway assessed as hyperactivity response at 6.25 to 50 […] direct injection into nucleus accumbens; format: functional, organism-based
How it was run: as §3

Rattus norvegicus [32] = assay: Circling behavior in Sprague-Dawley rat with unilateral 6-OHDA lesion of nigrostriatal pathway assessed as number of revolutions performed per min at 0.5 to 2 mg/kg, sc; format: functional, organism-based
How it was run: as §2

CCCN1CCc2ccccc2C1Cc1ccc(O)cc1 (racemic)
inactive: Activity (Rattus norvegicus [1]) | Activity (Rattus norvegicus [2]) | Activity (Rattus norvegicus [3]) | inhibition (Rattus norvegicus [4]) | Activity (Rattus norvegicus [5]) | Activity (Rattus norvegicus [6]) | Activity (Rattus norvegicus [7]) | Activity (Rattus norvegicus [8]) | Activity (Rattus norvegicus [9]) | Activity (Rattus norvegicus [10]) | Activity (Rattus norvegicus [11])

CCCN1CCc2cccc3c2C1Cc1c(O)cccc1-3 (racemic)
active: Activity (Rattus norvegicus [12])
inactive: Activity (Rattus norvegicus [1]) | Activity (Rattus norvegicus [2]) | Activity (Rattus norvegicus [3]) | inhibition (Rattus norvegicus [4]) | Activity (Rattus norvegicus [5]) | Activity (Rattus norvegicus [6]) | Activity (Rattus norvegicus [8]) | Activity (Rattus norvegicus [9]) | Activity (Rattus norvegicus [10]) | Activity (Rattus norvegicus [11])

CN1CCc2cccc3c2C1Cc1c(O)cccc1-3 (racemic)
inactive: Activity (Rattus norvegicus [2]) | Activity (Rattus norvegicus [5])

CCCN1CCc2cccc3c2[C@H]1Cc1ccc(O)c(O)c1-3
active: Activity (Rattus norvegicus [13]) | Activity (Rattus norvegicus [14]) | Activity (Rattus norvegicus [15]) | Activity (Rattus norvegicus [16]) | inhibition (Rattus norvegicus [17]) Dose-dependent effect | Activity (Rattus norvegicus [18]) | Activity (Rattus norvegicus [19]) | Activity (Rattus norvegicus [20]) | Activity (Rattus norvegicus [21]) Dose-dependent effect
inactive: Activity (Rattus norvegicus [2]) | Activity (Rattus norvegicus [5]) | Activity (Rattus norvegicus [8]) | Activity (Rattus norvegicus [22])

CCCN1CCc2ccccc2C1Cc1ccc(O)c(O)c1 (racemic)
inactive: Activity (Rattus norvegicus [1]) | Activity (Rattus norvegicus [2]) | Activity (Rattus norvegicus [3]) | inhibition (Rattus norvegicus [4]) | Activity (Rattus norvegicus [5]) | Activity (Rattus norvegicus [6]) | Activity (Rattus norvegicus [7]) | Activity (Rattus norvegicus [8]) | Activity (Rattus norvegicus [9]) | Activity (Rattus norvegicus [10]) | Activity (Rattus norvegicus [11])

CN1CCc2cccc3c2[C@H]1Cc1ccc(O)c(O)c1-3
inactive: Activity (Rattus norvegicus [24]) | Activity (Rattus norvegicus [2]) | inhibition (Rattus norvegicus [4]) | Activity (Rattus norvegicus [5])
active: Activity (Rattus norvegicus [23]) | inhibition (Rattus norvegicus [17]) Dose-dependent effect | Activity (Rattus norvegicus [25]) Dose-dependent effect | Activity (Rattus norvegicus [26]) Dose-dependent effect | Activity (Rattus norvegicus [27]) | Activity (Rattus norvegicus [28]) | Activity (Rattus norvegicus [29]) | Activity (Rattus norvegicus [30]) | Activity (Rattus norvegicus [21]) Dose-dependent effect | Activity (Rattus norvegicus [31])

CCCN1CCc2cccc3c2C1Cc1ccc(O)cc1-3 (stereo unspecified)
active: Activity (Rattus norvegicus [12]) | Activity (Rattus norvegicus [32]) Dose-dependent effect
inactive: Activity (Rattus norvegicus [1]) | Activity (Rattus norvegicus [2]) | Activity (Rattus norvegicus [3]) | inhibition (Rattus norvegicus [4]) | Activity (Rattus norvegicus [5]) | Activity (Rattus norvegicus [6]) | Activity (Rattus norvegicus [8]) | Activity (Rattus norvegicus [10]) | Activity (Rattus norvegicus [11])

NCCc1ccc(O)c(O)c1
active: Activity (Rattus norvegicus [2]) | Activity (Rattus norvegicus [5])
inactive: Activity (Rattus norvegicus [31])
